In assay [1] the test system is Culex pipiens pallens. The assay can be described thus: Larvicidal activity against Culex pipiens pallens (mosquito) at 5 mg/kg. The assay is classed as functional.
Assay [2] concerns Tetranychus cinnabarinus. Description: Acaricidal activity against Tetranychus cinnabarinus (carmine spider mite) larvae at 200 mg/kg by leaf dip method. The assay is classed as functional.
In assay [3] the test system is Plutella xylostella. The assay can be described thus: Stomach toxicity against Plutella xylostella (diamondback moth) assessed as larvicidal activity at 600 mg/kg by leaf dip method. The assay is classed as functional.
The test system of assay [4] is Helicoverpa armigera. Description: Stomach toxicity against third-instars Helicoverpa armigera assessed as larvicidal activity at 55 mg/kg at 25 +/- 1 degC after 3 days. The assay is classed as functional. A digest of the protocol: (§1)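 Diet-incorporation assay on third-instar larvae. Samples dissolved in acetone to the desired final concentrations; 3 mL of test solution mixed evenly into about 27 g of prepared feed, then dispensed into 24-well plates. Run in triplicate at 25 ± 1 °C. Dead/alive scoring 3 days after treatment; mortality corrected by Abbott's formula on a 0–100 scale.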

The test system of assay [5] is Culex pipiens pallens. The assay can be described thus: Larvicidal activity against Culex pipiens pallens (mosquito) at 1 mg/kg. It is filed as functional.
Assay [6] concerns Aphis craccivora. The assay can be described thus: Larvicidal activity against Aphis craccivora (cowpea aphid) at 200 mg/kg by leaf dip method. The assay is classed as functional.
The subject of assay [7] is Tetranychus cinnabarinus. The assay can be described thus: Acaricidal activity against Tetranychus cinnabarinus (carmine spider mite) eggs at 200 mg/kg by leaf dip method. The assay is classed as functional, Egg.
Assay [8] concerns Plutella xylostella. The assay can be described thus: Stomach toxicity against Plutella xylostella (diamondback moth) assessed as larvicidal activity at 200 mg/kg by leaf dip method. The assay is classed as functional.
The test system of assay [9] is Aphis craccivora. Description: Larvicidal activity against Aphis craccivora (cowpea aphid) at 600 mg/kg by leaf dip method. The assay is classed as functional.
For assay [10], the system named is Helicoverpa armigera. Description: Stomach toxicity against third-instars Helicoverpa armigera assessed as larvicidal activity at 11 mg/kg at 25 +/- 1 degC after 3 days. It is filed as functional. A digest of the protocol: as §1
Assay [11] deals with Helicoverpa armigera. Description: Stomach toxicity against third-instars Helicoverpa armigera assessed as larvicidal activity at 110 mg/kg at 25 +/- 1 degC after 3 days. It is filed as functional. A digest of the protocol: as §1
The test system of assay [12] is Tetranychus cinnabarinus. Description: Acaricidal activity against Tetranychus cinnabarinus (carmine spider mite) eggs at 600 mg/kg by leaf dip method. The assay is classed as functional, Egg.
The test system of assay [13] is Tetranychus cinnabarinus. Description: Acaricidal activity against Tetranychus cinnabarinus (carmine spider mite) larvae at 600 mg/kg by leaf dip method. It is filed as functional.
Assay [14] relates to Tetranychus cinnabarinus. The assay can be described thus: Acaricidal activity against Tetranychus cinnabarinus (carmine spider mite) adults at 600 mg/kg by leaf dip method. It is filed as functional.
Assay [15] deals with Helicoverpa armigera. The assay can be described thus: Stomach toxicity against third-instars Helicoverpa armigera assessed as larvicidal activity at 22 mg/kg at 25 +/- 1 degC after 3 days. It is filed as functional. A digest of the protocol: as §1
The subject of assay [16] is Culex pipiens pallens. The assay can be described thus: Larvicidal activity against Culex pipiens pallens (mosquito) at 2 mg/kg. It is filed as functional.
Assay [17] concerns Tetranychus cinnabarinus. The assay can be described thus: Acaricidal activity against Tetranychus cinnabarinus (carmine spider mite) adults at 200 mg/kg by leaf dip method. It is filed as functional.
For assay [18], the system named is Helicoverpa armigera. The assay can be described thus: Stomach toxicity against third-instars Helicoverpa armigera assessed as larvicidal activity at 5.5 mg/kg at 25 +/- 1 degC after 3 days. The assay is classed as functional. A digest of the protocol: as §1

For `CCCCCOc1ccc(C(CCl)NC(=O)c2cc(CC)nn2C)cc1` (stereo not drawn), the Activity in the assay with Culex pipiens pallens [1] is 100%; with Tetranychus cinnabarinus [2] it was 40%; in the assay with Plutella xylostella [3] it was 15%; with Helicoverpa armigera [4], 100%; in the assay on Culex pipiens pallens [5] it was 0%; in the assay on Aphis craccivora [6] it was 80%. The Activity amounted to 50% in the assay with Tetranychus cinnabarinus [7]; 0% in the assay on Plutella xylostella [8]; 100% in the assay with Aphis craccivora [9]; 0% in the assay with Helicoverpa armigera [10]; 100% in the assay on Helicoverpa armigera [11]; 70% in the assay on Tetranychus cinnabarinus [12]. For the same compound, the Activity with Tetranychus cinnabarinus [13] is reported as 70%; in the assay with Tetranychus cinnabarinus [14] it was 0%; in the assay on Helicoverpa armigera [15], 40%; with Culex pipiens pallens [16] it was 60%.
`CCc1cc(C2=NC(c3ccc(Cl)cc3)CO2)n(C)n1` (stereo not drawn): the Activity came to 0% in the assay with Tetranychus cinnabarinus [17]; 10% in the assay with Culex pipiens pallens [1]; 20% in the assay with Tetranychus cinnabarinus [2]; 60% with Plutella xylostella [3]; 100% in the assay on Helicoverpa armigera [4]; 90% in the assay with Aphis craccivora [6]. For the same compound, the Activity in the assay with Tetranychus cinnabarinus [7] was found to be 80%; with Plutella xylostella [8] it was 15%; in the assay with Aphis craccivora [9], 100%; in the assay on Helicoverpa armigera [10], 40%; with Helicoverpa armigera [11] it was 100%; with Tetranychus cinnabarinus [12], 100%. In addition, the Activity worked out at 40% with Tetranychus cinnabarinus [13]; 20% in the assay on Tetranychus cinnabarinus [14]; 70% in the assay on Helicoverpa armigera [15]; 0% with Culex pipiens pallens [16]; 0% in the assay with Helicoverpa armigera [18].
Take `CCCCCOc1ccc(C(CO)NC(=O)c2c(Cl)c(CC)nn2C)cc1` (stereo not drawn): the Activity in the assay on Tetranychus cinnabarinus [17] is recorded as 0%; in the assay on Culex pipiens pallens [1], 20%; in the assay on Tetranychus cinnabarinus [2] it was 0%; in the assay on Plutella xylostella [3], 90%; in the assay on Helicoverpa armigera [4] it was 100%; with Aphis craccivora [6], 95%. Also, the Activity in the assay on Tetranychus cinnabarinus [7] was found to be 20%; in the assay on Plutella xylostella [8], 30%; in the assay on Aphis craccivora [9] it was 100%; in the assay on Helicoverpa armigera [10], 0%; in the assay with Helicoverpa armigera [11], 100%; in the assay on Tetranychus cinnabarinus [12], 30%. The Activity was 20% in the assay on Tetranychus cinnabarinus [13], 15% in the assay on Tetranychus cinnabarinus [14], 30% in the assay with Helicoverpa armigera [15] and 0% in the assay with Culex pipiens pallens [16].
For `CCc1nn(C)c(C(=O)NC(CO)c2ccc(C(C)(C)C)cc2)c1Cl` (stereo not drawn), the Activity in the assay with Tetranychus cinnabarinus [17] is 0%; with Culex pipiens pallens [1] it was 20%; in the assay on Plutella xylostella [3], 80%; in the assay on Helicoverpa armigera [4], 100%; with Aphis craccivora [6], 80%; in the assay with Tetranychus cinnabarinus [7], 0%. Also, the Activity in the assay on Plutella xylostella [8] came to 40%; with Aphis craccivora [9], 100%; with Helicoverpa armigera [10], 0%; with Helicoverpa armigera [11] it was 100%; in the assay on Tetranychus cinnabarinus [12] it was 40%; with Tetranychus cinnabarinus [13] it was 25%. Besides, the Activity was found to be 10% in the assay on Tetranychus cinnabarinus [14], 40% in the assay on Helicoverpa armigera [15] and 0% in the assay on Culex pipiens pallens [16].
Turning to `CCc1nn(C)c(C(=O)NC(CO)c2ccc(Cl)cc2)c1Cl` (stereo not drawn), the Activity was 30% in the assay with Culex pipiens pallens [1]; 0% in the assay with Tetranychus cinnabarinus [2]; 30% in the assay with Plutella xylostella [3]; 100% with Helicoverpa armigera [4]; 95% with Aphis craccivora [6]; 0% in the assay on Tetranychus cinnabarinus [7]. Also, the Activity with Plutella xylostella [8] is 0%; in the assay with Aphis craccivora [9], 100%; in the assay on Helicoverpa armigera [10], 0%; in the assay on Helicoverpa armigera [11], 100%; with Tetranychus cinnabarinus [12] it was 10%; in the assay on Tetranychus cinnabarinus [13], 25%. In addition, the Activity in the assay on Tetranychus cinnabarinus [14] is 0%; in the assay on Helicoverpa armigera [15], 40%; in the assay with Culex pipiens pallens [16], 0%.
As to `CCCCCOc1ccc(C2COC(c3cc(CC)nn3C)=N2)cc1` (stereo not drawn), the Activity stood at 0% in the assay with Tetranychus cinnabarinus [17]; 30% in the assay on Culex pipiens pallens [1]; 0% in the assay on Tetranychus cinnabarinus [2]; 30% in the assay on Plutella xylostella [3]; 100% in the assay with Helicoverpa armigera [4]; 20% in the assay on Aphis craccivora [6]. The Activity is 40% in the assay on Tetranychus cinnabarinus [7]; 0% in the assay on Plutella xylostella [8]; 75% with Aphis craccivora [9]; 0% in the assay on Helicoverpa armigera [10]; 100% in the assay on Helicoverpa armigera [11]; 50% in the assay with Tetranychus cinnabarinus [12]. The Activity in the assay with Tetranychus cinnabarinus [13] is given as 30%; in the assay on Tetranychus cinnabarinus [14], 20%; in the assay with Helicoverpa armigera [15], 30%; with Culex pipiens pallens [16] it was 0%.
`CCCCCOc1ccc(C(CO)NC(=O)c2cc(CC)nn2C)cc1` (stereo not drawn): the Activity in the assay with Tetranychus cinnabarinus [17] came out at 0%; in the assay on Culex pipiens pallens [1], 20%; with Tetranychus cinnabarinus [2] it was 0%; in the assay with Plutella xylostella [3], 45%; with Helicoverpa armigera [4], 100%; in the assay on Aphis craccivora [6] it was 85%. The Activity in the assay with Tetranychus cinnabarinus [7] is recorded as 0%; with Plutella xylostella [8], 30%; in the assay on Aphis craccivora [9], 100%; with Helicoverpa armigera [10], 20%; in the assay with Helicoverpa armigera [11], 100%; in the assay with Tetranychus cinnabarinus [12], 20%. The Activity was 20% with Tetranychus cinnabarinus [13]; 45% in the assay on Tetranychus cinnabarinus [14]; 60% with Helicoverpa armigera [15]; 0% with Culex pipiens pallens [16]; 0% with Helicoverpa armigera [18].
`CCc1cc(C(=O)NC(CO)c2ccc(Cl)cc2)n(C)n1` (stereo not drawn): the Activity came out at 0% with Tetranychus cinnabarinus [17]; 20% with Culex pipiens pallens [1]; 0% in the assay on Tetranychus cinnabarinus [2]; 100% in the assay on Plutella xylostella [3]; 100% in the assay with Helicoverpa armigera [4]; 75% in the assay with Aphis craccivora [6]. Moreover, the Activity is recorded as 60% in the assay with Plutella xylostella [8]; 98% with Aphis craccivora [9]; 0% in the assay with Helicoverpa armigera [10]; 100% in the assay with Helicoverpa armigera [11]; 0% in the assay on Tetranychus cinnabarinus [12]; 25% in the assay on Tetranychus cinnabarinus [13]. Further, the Activity in the assay on Tetranychus cinnabarinus [14] is on record as 25%; in the assay with Helicoverpa armigera [15], 50%; with Culex pipiens pallens [16], 0%.
Take `CCc1cc(C2=NC(c3ccc(Oc4ccccc4)cc3)CO2)n(C)n1` (stereo not drawn): the Activity stood at 10% with Tetranychus cinnabarinus [17]; 30% with Culex pipiens pallens [1]; 50% in the assay with Tetranychus cinnabarinus [2]; 70% in the assay on Plutella xylostella [3]; 100% in the assay on Helicoverpa armigera [4]; 20% with Aphis craccivora [6]. Further, the Activity in the assay on Tetranychus cinnabarinus [7] was found to be 50%; in the assay on Plutella xylostella [8], 45%; in the assay on Aphis craccivora [9], 50%; in the assay on Helicoverpa armigera [10], 0%; in the assay on Helicoverpa armigera [11], 100%; with Tetranychus cinnabarinus [12] it was 90%. In addition, the Activity in the assay with Tetranychus cinnabarinus [13] amounted to 70%; in the assay with Tetranychus cinnabarinus [14] it was 40%; in the assay with Helicoverpa armigera [15], 40%; in the assay on Culex pipiens pallens [16] it was 0%.
Take `CCc1cc(C(=O)NC(CO)c2ccc(C(C)(C)C)cc2)n(C)n1` (stereo not drawn): the Activity is given as 10% in the assay on Culex pipiens pallens [1]; 70% in the assay with Plutella xylostella [3]; 100% in the assay on Helicoverpa armigera [4]; 50% with Aphis craccivora [6]; 40% with Tetranychus cinnabarinus [7]; 60% in the assay with Plutella xylostella [8]. Also, the Activity with Aphis craccivora [9] came to 70%; in the assay on Helicoverpa armigera [10], 10%; in the assay on Helicoverpa armigera [11] it was 100%; in the assay on Tetranychus cinnabarinus [12] it was 50%; in the assay with Tetranychus cinnabarinus [13], 0%; in the assay on Tetranychus cinnabarinus [14], 0%. For the same compound, the Activity turned out to be 60% in the assay on Helicoverpa armigera [15], 0% in the assay with Culex pipiens pallens [16] and 0% with Helicoverpa armigera [18].
For `CCc1cc(C(=O)NC(CO)c2ccc(Oc3ccccc3)cc2)n(C)n1` (stereo not drawn), the Activity with Tetranychus cinnabarinus [17] worked out at 0%; in the assay with Culex pipiens pallens [1], 30%; in the assay with Plutella xylostella [3] it was 90%; in the assay on Helicoverpa armigera [4] it was 100%; in the assay with Aphis craccivora [6], 70%; with Tetranychus cinnabarinus [7], 0%. Besides, the Activity in the assay on Plutella xylostella [8] amounted to 45%; with Aphis craccivora [9], 95%; in the assay on Helicoverpa armigera [10] it was 0%; in the assay with Helicoverpa armigera [11] it was 100%; with Tetranychus cinnabarinus [12], 20%; with Tetranychus cinnabarinus [13], 0%. Besides, the Activity with Tetranychus cinnabarinus [14] is 30%; in the assay on Helicoverpa armigera [15], 30%; in the assay on Culex pipiens pallens [16], 0%.
Turning to `CCc1cc(C(=O)NC(CCl)c2ccc(Cl)cc2)n(C)n1` (stereo not drawn), the Activity was 10% with Culex pipiens pallens [1]; 0% in the assay with Tetranychus cinnabarinus [2]; 30% with Plutella xylostella [3]; 100% in the assay on Helicoverpa armigera [4]; 0% in the assay on Aphis craccivora [6]; 0% in the assay on Tetranychus cinnabarinus [7]. Further, the Activity in the assay with Plutella xylostella [8] is listed as 0%; in the assay on Aphis craccivora [9] it was 30%; in the assay with Helicoverpa armigera [10] it was 0%; in the assay on Helicoverpa armigera [11], 100%; in the assay on Tetranychus cinnabarinus [12] it was 30%; in the assay with Tetranychus cinnabarinus [13] it was 20%. The Activity is recorded as 0% with Tetranychus cinnabarinus [14], 20% in the assay with Helicoverpa armigera [15] and 0% with Culex pipiens pallens [16].
